Measurements reported in ChEMBL document CHEMBL2169837 (J Med Chem, 2012).
≈ marks a conversion by molar mass, not a printed value. Calls of active or inactive are those of the source. The calls are words filed in the database; no cut-off is given here.

Key:
Oxytocin receptor [1] = target: T1, Oxytocin receptor (Homo sapiens, UniProt P30559); assay: Displacement of [3H]-AVP from human oxytocin receptor expressed in CHO cells after 30 mins; assay type: cell-based
T1 sequence (P30559 whole entry): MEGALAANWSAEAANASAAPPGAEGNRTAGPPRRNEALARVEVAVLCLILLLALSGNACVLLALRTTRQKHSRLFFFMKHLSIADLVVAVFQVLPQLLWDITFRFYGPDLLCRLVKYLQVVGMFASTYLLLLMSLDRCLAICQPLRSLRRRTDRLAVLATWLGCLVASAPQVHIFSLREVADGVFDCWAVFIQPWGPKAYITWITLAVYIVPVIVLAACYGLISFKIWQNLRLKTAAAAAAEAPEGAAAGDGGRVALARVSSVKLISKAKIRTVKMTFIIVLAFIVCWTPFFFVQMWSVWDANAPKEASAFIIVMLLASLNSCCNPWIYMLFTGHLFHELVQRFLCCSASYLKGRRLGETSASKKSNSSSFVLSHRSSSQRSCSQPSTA

[2] = target: T2, Oxytocin receptor (Homo sapiens) (UniProt P30559); assay: Displacement of [3H]-AVP from human oxytocin receptor expressed in CHO cells at 10 uM after 30 mins; assay type: cell-based
T2 sequence (whole entry): T1 sequence (P30559 whole entry)
In short: (§1)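 Human OTR, V1aR or V1bR membranes from CHO cells, [3H]-AVP displacement with compound at a single 10 μM concentration, 30 min at 30 °C in Tris-HCl pH 7.4/MgCl2/BSA buffer.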

[3] = target: T3, Vasopressin V1b receptor (Homo sapiens) (UniProt P47901); assay: Displacement of [3H]-AVP from human vasopressin V1b receptor expressed in CHO cells at 10 uM after 30 mins; assay type: cell-based; in short: as §1
T3 sequence (whole entry): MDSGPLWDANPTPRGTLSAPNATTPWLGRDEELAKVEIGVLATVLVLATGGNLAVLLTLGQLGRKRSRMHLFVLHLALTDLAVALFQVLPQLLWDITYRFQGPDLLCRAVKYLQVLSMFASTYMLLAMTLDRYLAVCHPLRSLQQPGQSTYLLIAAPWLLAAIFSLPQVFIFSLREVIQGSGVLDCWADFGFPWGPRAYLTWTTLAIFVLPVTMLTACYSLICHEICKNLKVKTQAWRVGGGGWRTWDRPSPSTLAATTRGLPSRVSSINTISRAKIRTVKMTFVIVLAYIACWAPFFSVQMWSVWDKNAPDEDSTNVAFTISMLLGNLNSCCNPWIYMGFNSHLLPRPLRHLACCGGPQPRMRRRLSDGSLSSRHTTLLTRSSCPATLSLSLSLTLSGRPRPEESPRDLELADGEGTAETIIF

Vasopressin V1b receptor = target: T4, Vasopressin V1b receptor (Homo sapiens, UniProt P47901); assay: Displacement of [3H]-AVP from human vasopressin V1b receptor expressed in CHO cells after 30 mins; assay type: cell-based
T4 sequence (P47901 whole entry): T3 sequence (whole entry)

Vasopressin V1a receptor [4] = target: T5, Vasopressin V1a receptor (Homo sapiens, UniProt P37288); assay: Displacement of [3H]-AVP from human vasopressin V1a receptor expressed in CHO cells at 10 uM after 30 mins; assay type: cell-based; in short: as §1
Target sequence in this assay (P37288 whole entry, looked up): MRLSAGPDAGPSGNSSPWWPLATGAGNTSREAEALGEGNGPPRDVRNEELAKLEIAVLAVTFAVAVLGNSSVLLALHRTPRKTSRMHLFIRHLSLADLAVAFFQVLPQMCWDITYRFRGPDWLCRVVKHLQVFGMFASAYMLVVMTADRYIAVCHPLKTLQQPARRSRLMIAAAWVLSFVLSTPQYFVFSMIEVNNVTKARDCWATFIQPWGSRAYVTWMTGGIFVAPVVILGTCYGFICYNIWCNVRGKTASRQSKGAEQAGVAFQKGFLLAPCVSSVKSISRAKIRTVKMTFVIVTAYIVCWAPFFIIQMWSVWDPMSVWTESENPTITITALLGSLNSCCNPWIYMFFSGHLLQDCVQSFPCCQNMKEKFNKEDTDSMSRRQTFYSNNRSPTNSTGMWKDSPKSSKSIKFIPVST

Vasopressin V1a receptor [5] = target: T5, Vasopressin V1a receptor; assay: Displacement of [3H]-AVP from human vasopressin V1a receptor expressed in CHO cells after 30 mins; assay type: cell-based
Target sequence in this assay (P37288 whole entry): as the sequence (P37288 whole entry, looked up) above

Vasopressin V2 receptor [6] = target: T6, Vasopressin V2 receptor (Homo sapiens, UniProt P30518); assay: Antagonist activity at human vasopressin V2 receptor expressed in CHO cells assessed as inhibition of AVP-induced cAMP accumulation after 30 mins by TR-FRET based HTRF assay; assay type: functional, cell-based
T6 sequence (P30518 whole entry): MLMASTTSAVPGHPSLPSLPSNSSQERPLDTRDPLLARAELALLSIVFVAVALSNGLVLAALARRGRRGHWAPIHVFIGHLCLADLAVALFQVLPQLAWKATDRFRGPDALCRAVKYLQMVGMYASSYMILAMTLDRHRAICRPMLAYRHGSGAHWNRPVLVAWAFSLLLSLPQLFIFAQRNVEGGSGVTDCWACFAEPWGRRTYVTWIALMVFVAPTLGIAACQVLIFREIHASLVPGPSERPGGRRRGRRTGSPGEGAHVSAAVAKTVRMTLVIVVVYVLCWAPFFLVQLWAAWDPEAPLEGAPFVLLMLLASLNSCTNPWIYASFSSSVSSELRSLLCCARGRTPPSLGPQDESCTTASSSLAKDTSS
In short: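 CHO cells stably expressing human V2R, 5 × 10^3 per well on polyornithine, used 24 h after seeding. Incubated 30 min at 37 °C with compound (10−12 to 10−5 M) plus phosphodiesterase inhibitor RO 201724 0.1 mM. Antagonist mode run with 1 nM AVP. Cells lysed and cAMP read by HTRF (TR-FRET). Kact/Kinact from three independent experiments in triplicate, mean ± SEM.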

Vasopressin V2 receptor [7] = target: T6, Vasopressin V2 receptor; assay: Agonist activity at human vasopressin V2 receptor expressed in CHO cells assessed as cAMP accumulation after 30 mins by TR-FRET based HTRF assay; assay type: functional, cell-based
In short: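 CHO cells stably expressing human V2R, 5 × 10^3 per well on polyornithine, used 24 h after seeding. Cells lysed and cAMP read by HTRF (TR-FRET). Kact/Kinact from three independent experiments in triplicate, mean ± SEM.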

Vasopressin V2 receptor [8] = target: T6, Vasopressin V2 receptor; assay: Displacement of [3H]-AVP from human vasopressin V2 receptor expressed in CHO cells after 30 mins; assay type: cell-based
[9] = Solubility of the compound in HEPES buffer at pH 7.4 after 24 hrs; assay type: physicochemical
In short: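 Solubility measured in pH 7.4 HEPES buffer after 24 h incubation at 22 °C.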

Vasopressin V2 receptor [10] = target: T6, Vasopressin V2 receptor; assay: Binding affinity to SNAP-tagged vasopressin V2 receptor expressed in HEK293 cells after 1 hr by TR-FRET assay; assay type: cell-based
In short: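 HEK 293T cells electroporated with SNAP-tag–V2R and grown 48 h. Receptor labeled 1 h at 37 °C with SNAP-Lumi4-Tb (100 nM) or SNAP-RED (300 nM), then washed. Rising fluorescent-ligand concentrations added and incubated overnight at 4 °C. TR-FRET read with excitation 340 nm, emission 620/665 nm. Nonspecific binding taken with 10 μM unlabeled ligand. Kd from saturation, three experiments in triplicate.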

[11] = target: T7, Muscarinic acetylcholine receptor M1 (Homo sapiens, UniProt P11229); assay: Binding affinity to human muscarinic M1 receptor
T7 sequence (P11229 whole entry): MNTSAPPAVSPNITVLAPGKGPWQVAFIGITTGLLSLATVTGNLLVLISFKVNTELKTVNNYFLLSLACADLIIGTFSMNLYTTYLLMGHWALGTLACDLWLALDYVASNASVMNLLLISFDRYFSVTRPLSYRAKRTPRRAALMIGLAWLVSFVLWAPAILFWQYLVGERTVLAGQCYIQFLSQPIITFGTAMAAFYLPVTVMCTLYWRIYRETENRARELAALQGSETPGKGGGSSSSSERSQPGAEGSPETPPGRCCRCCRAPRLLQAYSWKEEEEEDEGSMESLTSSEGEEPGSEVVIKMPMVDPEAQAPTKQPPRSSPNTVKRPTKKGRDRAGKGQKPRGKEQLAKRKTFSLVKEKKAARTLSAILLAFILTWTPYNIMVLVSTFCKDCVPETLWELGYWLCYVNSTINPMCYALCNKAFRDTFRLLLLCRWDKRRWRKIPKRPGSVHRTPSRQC

Oxytocin receptor [12] = target: T1, Oxytocin receptor; assay: Binding affinity to oxytocin receptor
In short: (§2)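 Membranes (5 μg protein) from CHO cells stably expressing human V2R, V1aR, V1bR or OTR. Incubated 30 min at 30 °C in 50 mM Tris-HCl pH 7.4, 5 mM MgCl2, 1 mg/mL BSA with [3H]-AVP (1−2 nM) and competitor from 100 pM to 100 μM. Nonspecific binding with 10 μM AVP. GF/C filtration; Ki by nonlinear least-squares regression. Triplicate, at least three membrane batches.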

Vasopressin V1a receptor [13] = target: T5, Vasopressin V1a receptor; assay: Binding affinity to vasopressin V1a receptor; in short: as §2
Target sequence in this assay (P37288 whole entry): as the sequence (P37288 whole entry, looked up) above

Row | SMILES | Kb (Vasopressin V2 receptor [6]) [µM] | inhibition (Vasopressin V2 receptor [6]) | Activity (Vasopressin V2 receptor [7]) | Ki (Vasopressin V2 receptor [8]) [µM] | further results
1 | CCN(CC)c1ccc2c(-c3ccc(S(=O)(=O)N4CCN(CCC(=O)NC5CCCN(C(=O)c6ccc(NC(=O)c7ccccc7-c7ccccc7)cc6)c6ccccc65)CC4)cc3S(=O)(=O)[O-])c3ccc(=[N+](CC)CC)cc-3oc2c1 (stereo unspecified) | 0.00203 | Dose-dependent effect | inactive | 0.0127 | solubility at 24 h [9]: 3.7 µM (≈ 4.23 µg/mL)
2 | CCN1/C(=C/C=C/C=C/C2=[N+](CC)c3ccc(S(=O)(=O)[O-])cc3C2(C)C)C(C)(CCCC(=O)NCCOCCOCCOCCOCCOCCOCCn2cc(CNC(=O)CCC(=O)NC3CCCN(C(=O)c4ccc(NC(=O)c5ccccc5-c5ccccc5)cc4)c4ccccc43)nn2)c2cc(S(=O)(=O)O)ccc21 (stereo unspecified) | 0.00054 | Dose-dependent effect | inactive | 0.0142 | Kd (Vasopressin V2 receptor [10]): 0.00253 µM
3 | O=C(CCC1=[N+]2C(C=C1)Cc1ccc(-c3cccs3)n1[B-]2(F)F)NCCCCCCN1CCN(CC(=O)N2c3ccccc3C(=O)Nc3cccnc32)CC1 (stereo unspecified) | – | – | – | – | Ki [11]: 0.0088 µM
4 | O=C(CCC1=[N+]2C(C=C1)Cc1ccc(-c3cccs3)n1[B-]2(F)F)NCCN1CCN(CC(=O)N2c3ccccc3C(=O)Nc3cccnc32)CC1 (stereo unspecified) | – | – | – | – | Ki [11]: > 1 µM

Further lines, with some results ahead:

Row | Kb (Vasopressin V2 receptor [6]) [µM] | inhibition (Vasopressin V2 receptor [6]) | Activity (Vasopressin V2 receptor [7]) | Ki (Vasopressin V2 receptor [8]) [µM] | SMILES | further results
5 | 0.00212 | Dose-dependent effect | inactive | 0.0141 | CCN(CC)c1ccc2c(-c3ccc(S(=O)(=O)[O-])cc3S(=O)(=O)NCCOCCOCCOCCn3cc(CNC(=O)CCC(=O)NC4CCCN(C(=O)c5ccc(NC(=O)c6ccccc6-c6ccccc6)cc5)c5ccccc54)nn3)c3ccc(=[N+](CC)CC)cc-3oc2c1 (stereo unspecified) | Ki (Oxytocin receptor [1]): > 10 µM; inhibition [2]: < 50%; inhibition [3]: < 50%; Ki (Vasopressin V1b receptor): > 10 µM; inhibition (Vasopressin V1a receptor [4]): < 50%; Ki (Vasopressin V1a receptor [5]): > 10 µM
6 | 0.0167 | Dose-dependent effect | inactive | 0.0543 | CCN(CC)c1ccc2c(-c3ccc(S(=O)(=O)NCCOCCOCCOCCn4cc(CNC(=O)CCC(=O)NC5CCCN(C(=O)c6ccc(NC(=O)c7ccccc7C)cc6)c6ccccc65)nn4)cc3S(=O)(=O)[O-])c3ccc(=[N+](CC)CC)cc-3oc2c1 (stereo unspecified) | Ki (Oxytocin receptor [1]): 0.495 µM; inhibition [3]: < 50%; Ki (Vasopressin V1b receptor): > 10 µM; inhibition (Vasopressin V1a receptor [4]): < 50%; Ki (Vasopressin V1a receptor [5]): > 10 µM; solubility at 24 h [9]: 3.4 µM (≈ 4.4 µg/mL)
7 | – | Dose-dependent effect | inactive | – | Cc1ccccc1C(=O)Nc1ccc(C(=O)N2CCCC(N(C)C)c3ccccc32)cc1 (stereo unspecified) [MOZAVAPTAN] | Ki (Oxytocin receptor [12]): 0.66 µM; Ki (Vasopressin V1a receptor [13]): 0.195 µM
